In ChEMBL document CHEMBL1147196, “Chemotherapy of leishmaniasis. Part V: Synthesis and in vitro bioevaluation of novel pyridinone derivatives” (Eur J Med Chem, 2007):
Values after ≈ are worked out from the molar mass of the structure shown. Active and inactive are the calls of the source. The calls are words filed in the database; no cut-off is given here.

How the values were obtained:
Leishmania donovani [1] = assay: Antipromastigote activity against Leishmania donovani MHOM IN/Dd8 assessed as luciferase activity after 72 hrs; assay type: functional, organism-based; conditions: for IC50 / IC90: MHOM IN/Dd8, 72 h
How it was run: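 Firefly-luciferase-transfected promastigotes kept in medium 199 + 10% FCS, penicillin/streptomycin, G418 selection. Late-log cells seeded 5 × 10^5/well, 72 h with serial dilutions (2.5–50 mg/ml as printed) in DMSO; DMSO dilution controls. Aliquot mixed 1:1 with Steady-Glo, luminescence (RLU). % inhibition = (N−n)/N × 100 vs untreated control; IC50 by probit analysis.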

Leishmania donovani [2] = assay: Antiamastigote activity against Leishmania donovani MHOM IN/Dd8 in mouse J-774A.1 cells by luciferase reporter gene assay after 72 hrs; assay type: functional, organism-based, J774.A1; conditions: for IC50: Leishmania donovani, MHOM IN/Dd8, J774.A1, 72 h
How it was run: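 J-774A.1 mouse macrophages seeded 5 × 10^4 cells/well in RPMI-1640 + 10% FCS, 37 °C, CO2; after 24 h infected with stationary-phase luciferase-expressing promastigotes (2.5 × 10^5/well). Test material added in fresh complete medium (2.5–50 mg/ml range as printed), 72 h, 37 °C. Medium removed, PBS plus Steady-Glo, luminescence read. Inhibition vs untreated control RLU; IC50 by probit analysis.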

| SMILES | IC50 (Leishmania donovani [1]) | IC90 (Leishmania donovani [1]) | IC90 (Leishmania donovani [2]) | IC50 (Leishmania donovani [2]) | Activity (Leishmania donovani [1]) |
| --- | --- | --- | --- | --- | --- |
| COc1ccc(-n2ccc(=O)c(OCCCCCOc3c(C)n(-c4ccc(OC)cc4)ccc3=O)c2C)cc1 | 12.6 µg/mL (≈ 23.7 µM) | 43.8 µg/mL (≈ 82.5 µM) | – | – | – |
| Cc1occc(=O)c1OCCCCCOc1c(C)n(Cc2ccccc2)ccc1=O | 13.5 µg/mL (≈ 33.1 µM) | 47.9 µg/mL (≈ 117 µM) | – | – | – |
| Cc1c(OCCCCCOc2c(C)n(C3CCCCC3)ccc2=O)c(=O)ccn1C1CCCCC1 | 4.57 µg/mL (≈ 9.47 µM) | 18.6 µg/mL (≈ 38.6 µM) | 62.23 µg/mL (≈ 129 µM) | 22.8 µg/mL (≈ 47.2 µM) | – |
| CCCCCCCCCCCCCCCCOP(=O)([O-])OCC[N+](C)(C)C [MILTEFOSINE] | – | – | 107.51 µg/mL (≈ 264 µM) | 33.9 µg/mL (≈ 83.2 µM) | – |
| Cc1occc(=O)c1OCCCCCOc1c(C)n(-c2ccc([N+](=O)[O-])cc2)ccc1=O | 5.75 µg/mL (≈ 13.1 µM) | 20.2 µg/mL (≈ 45.9 µM) | 28.58 µg/mL (≈ 64.9 µM) | 6.15 µg/mL (≈ 14 µM) | – |
| Cc1cccc(C)c1-n1ccc(=O)c(OCCCCCOc2c(C)n(-c3c(C)cccc3C)ccc2=O)c1C | 6.91 µg/mL (≈ 13.1 µM) | 12.5 µg/mL (≈ 23.7 µM) | 48.43 µg/mL (≈ 92 µM) | 9.64 µg/mL (≈ 18.3 µM) | – |
| Cc1c(OCCCCCOc2c(C)n(-c3ccc(F)cc3)ccc2=O)c(=O)ccn1-c1ccc(F)cc1 | – | – | – | – | inactive |
| Cc1c(OCCCCCOc2c(C)n(-c3ccccc3)ccc2=O)c(=O)ccn1-c1ccccc1 | 22.7 µg/mL (≈ 48.2 µM) | 49.8 µg/mL (≈ 106 µM) | – | – | – |
| COc1ccccc1-n1ccc(=O)c(OCCCCCOc2c(C)occc2=O)c1C | 4.04 µg/mL (≈ 9.5 µM) | 13.3 µg/mL (≈ 31.3 µM) | 38.08 µg/mL (≈ 89.5 µM) | 5.32 µg/mL (≈ 12.5 µM) | – |
| Cc1occc(=O)c1OCCCCCOc1c(C)n(C2CCCCC2)ccc1=O | 4.59 µg/mL (≈ 11.4 µM) | 10.7 µg/mL (≈ 26.6 µM) | 102.89 µg/mL (≈ 256 µM) | 24 µg/mL (≈ 59.8 µM) | – |
| Cc1occc(=O)c1OCCCCCOc1c(C)n(-c2ccc(F)cc2)ccc1=O | 43.6 µg/mL (≈ 105 µM) | 856 µg/mL (≈ 2070 µM) | – | – | – |
| Cc1cccc(C)c1-n1ccc(=O)c(OCCCCCOc2c(C)occc2=O)c1C | 17.9 µg/mL (≈ 42.2 µM) | 57.9 µg/mL (≈ 137 µM) | – | – | – |
| Cc1c(OCCCCCOc2c(C)n(Cc3ccccc3)ccc2=O)c(=O)ccn1Cc1ccccc1 | 9.98 µg/mL (≈ 20 µM) | 29.3 µg/mL (≈ 58.7 µM) | 99.48 µg/mL (≈ 200 µM) | 13.2 µg/mL (≈ 26.4 µM) | – |
| N=C(N)c1ccc(OCCCCCOc2ccc(C(=N)N)cc2)cc1 [PENTAMIDINE] | 0.58 µg/mL (≈ 1.7 µM) | 0.88 µg/mL (≈ 2.58 µM) | – | – | – |
| Cc1cccc(-n2ccc(=O)c(OCCCCCOc3c(C)n(-c4cccc(C)c4C)ccc3=O)c2C)c1C | 7.37 µg/mL (≈ 14 µM) | 19.1 µg/mL (≈ 36.2 µM) | 42.3 µg/mL (≈ 80.3 µM) | 8.57 µg/mL (≈ 16.3 µM) | – |
| Cc1occc(=O)c1OCCCCCOc1c(C)n(-c2ccc(Cl)cc2)ccc1=O | 15.7 µg/mL (≈ 36.5 µM) | 38.7 µg/mL (≈ 90.1 µM) | – | – | – |
| C[C@@H]1[C@H](O)[C@@H](C)/C=C/C=C/C=C/C=C/C=C/C=C/C=C/[C@H](O[C@@H]2O[C@H](C)[C@@H](O)[C@H](N)[C@@H]2O)C[C@@H]2O[C@](O)(C[C@@H](O)C[C@@H](O)[C@H](O)CC[C@@H](O)C[C@@H](O)CC(=O)O[C@H]1C)C[C@H](O)[C@H]2C(=O)O [AMPHOTERICIN B] | – | – | 0.1571 µg/mL (≈ 0.17 µM) | 0.00646 µg/mL (≈ 0.00699 µM) | – |
| Cc1occc(=O)c1OCCCCCOc1c(C)occc1=O | 18.7 µg/mL (≈ 58.3 µM) | 122 µg/mL (≈ 382 µM) | 112.99 µg/mL (≈ 353 µM) | 12.9 µg/mL (≈ 40.2 µM) | – |
